Active and inactive are the calls of the source. The rule behind the calls is not given here.
Experiments:
[1] = target: T1, Beta-secretase 1 (Homo sapiens, UniProt P56817); experiment: Inhibition of BACE1 in human SH-SY5Y cells harboring wild type APP695 assessed as reduction in amyloid beta (1 to 40) level after 24 hrs by ELISA method; assay type: cell-based
Method in brief: (§1)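 Aβ1-40 and Aβ1-42 levels were measured by ELISA in APPwt-expressing SH-SY5Y cells after compound treatment.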

[2] = target: T1, Beta-secretase 1; experiment: Inhibition of BACE1 in human SH-SY5Y cells harboring wild type APP695 assessed as increase in AICD level at 3 uM by Western blot method relative to chloroquine; assay type: cell-based
Method in brief: (§2)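 APP C-terminal fragments (αCTFs and AICD) were detected by Western blot and scored as band intensity. Compounds were tested at 1, 3 and 10 µM.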

[3] = target: T1, Beta-secretase 1; experiment: Inhibition of BACE1 in human SH-SY5Y cells harboring wild type APP695 assessed as increase in alphaCTF level at 3 uM by Western blot method relative to chloroquine; assay type: cell-based; method in brief: as §2
[4] = target: T1, Beta-secretase 1; experiment: Inhibition of recombinant human BACE1 at 10 uM using Mca-S-E-[…]-L-D-AEF-R-K(Dnp)-R-R-NH2 as substrate after 60 mins by fluorescence assay relative to control
Method in brief: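 BACE-1 enzymatic activity was followed by cleavage of the fluorogenic peptide Mca-S-E-V-N-L-D-AE-F-R-K(Dnp)-R-R-NH2.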

[5] = test system: Primary neuron; experiment: Inhibition of autophagy in C57BL6 mouse primary neuronal cells assessed as increase in lipidation of LC3-1 to LC3-2 up to 5 uM after 24 hrs by DAPI staining based immunofluorescence assay; assay type: functional
Method in brief: (§3)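 Autophagy markers were quantified against control: p62 expression and lipidation of LC3-I into LC3-II. Accumulation of p62- and LC3-positive vesicles was scored by immunofluorescence. This was done in SY5Y-APPwt cells and primary neurons.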

[6] = target: T1, Beta-secretase 1; experiment: Inhibition of BACE1 in human SH-SY5Y cells harboring wild type APP695 assessed as reduction in amyloid beta (1 to 42) level up to 5 uM after 24 hrs by ELISA; assay type: cell-based; method in brief: as §1
[7] = test system: Primary neuron; experiment: Inhibition of autophagy in C57BL6 mouse primary neuronal cells assessed as increase in p62 expression up to 5 uM after 24 hrs by DAPI staining based immunofluorescence assay; assay type: functional; method in brief: as §3
[8] = target: T1, Beta-secretase 1; experiment: Inhibition of BACE1 in human SH-SY5Y cells harboring wild type APP695 assessed as reduction in amyloid beta (1 to 40) level up to 5 uM after 24 hrs by ELISA; assay type: cell-based; method in brief: as §1
[9] = target: T1, Beta-secretase 1; experiment: Inhibition of BACE1 in human SH-SY5Y cells harboring wild type APP695 assessed as reduction in sAPPbeta level up to 5 uM after 24 hrs by DAPI staining based electro-chemiluminescence immunoassay; assay type: cell-based
[10] = test system: SH-SY5Y; experiment: Inhibition of autophagy in human SH-SY5Y cells harboring wild type APP695 assessed as increase in p62 expression up to 5 uM after 24 hrs by DAPI staining based immunofluorescence assay; assay type: functional, cell-based; method in brief: as §3
[11] = target: T1, Beta-secretase 1; experiment: Inhibition of BACE1 in human SH-SY5Y cells harboring wild type APP695 assessed as accumulation of AICD level up to 5 uM after 24 hrs by ELISA; assay type: cell-based
[12] = target: Beta-secretase 1 (Mus musculus) (UniProt P56818); experiment: Inhibition of BACE1 in C57BL6 mouse primary neuronal cells assessed as accumulation of AICD level up to 5 uM after 24 hrs by DAPI staining based immunofluorescence assay
[13] = target: T1, Beta-secretase 1; experiment: Inhibition of BACE1 in human SH-SY5Y cells harboring wild type APP695 assessed as increase in mature APP level up to 5 uM after 24 hrs by ELISA; assay type: cell-based; conditions: in the assay text read “by Western blot” for “by ELISA”
Method in brief: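 Full-length APP was resolved and detected with APP-C17 antiserum as two bands. The 110 kDa band is the immature, neosynthesized form and the 115 kDa band is the mature, glycosylated form. Both bands were quantified against the control condition. This was done in SH-SY5Y-APPwt cells and in primary neuronal cultures.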

[14] = target: Beta-secretase 1 (Mus musculus) (UniProt P56818); experiment: Inhibition of BACE1 in C57BL6 mouse primary neuronal cells assessed as accumulation of APP-CTF level up to 5 uM after 24 hrs by DAPI staining based immunofluorescence assay
[15] = target: Beta-secretase 1 (Mus musculus) (UniProt P56818); experiment: Inhibition of BACE1 in C57BL6 mouse primary neuronal cells assessed as increase in mature APP level up to 5 uM after 24 hrs by DAPI staining based immunofluorescence assay relative to control
[16] = Cytotoxicity against C57BL6 mouse primary neuronal cells assessed as reduction in cell viability after 24 hrs by LDH assay; assay type: cell-based; conditions: primary neuron
[17] = target: T1, Beta-secretase 1; experiment: Inhibition of BACE1 in human SH-SY5Y cells harboring wild type APP695 assessed as accumulation of APP-CTF level up to 5 uM after 24 hrs by ELISA; assay type: cell-based
[18] = test system: SH-SY5Y; experiment: Cytotoxicity against human SH-SY5Y cells harboring wild type APP695 assessed as reduction in cell viability after 24 hrs by LDH assay; assay type: cell-based
[19] = test system: SH-SY5Y; experiment: Inhibition of alpha secretase in human SH-SY5Y cells harboring wild type APP695 assessed as increase in sAPPalpha level up to 5 uM after 24 hrs by DAPI staining based electro-chemiluminescence immunoassay; assay type: cell-based
[20] = test system: SH-SY5Y; experiment: Inhibition of autophagy in human SH-SY5Y cells harboring wild type APP695 assessed as increase in lipidation of LC3-1 to LC3-2 up to 5 uM after 24 hrs by DAPI staining based immunofluorescence assay; assay type: functional, cell-based; method in brief: as §3

T1 sequence (P56817 whole entry): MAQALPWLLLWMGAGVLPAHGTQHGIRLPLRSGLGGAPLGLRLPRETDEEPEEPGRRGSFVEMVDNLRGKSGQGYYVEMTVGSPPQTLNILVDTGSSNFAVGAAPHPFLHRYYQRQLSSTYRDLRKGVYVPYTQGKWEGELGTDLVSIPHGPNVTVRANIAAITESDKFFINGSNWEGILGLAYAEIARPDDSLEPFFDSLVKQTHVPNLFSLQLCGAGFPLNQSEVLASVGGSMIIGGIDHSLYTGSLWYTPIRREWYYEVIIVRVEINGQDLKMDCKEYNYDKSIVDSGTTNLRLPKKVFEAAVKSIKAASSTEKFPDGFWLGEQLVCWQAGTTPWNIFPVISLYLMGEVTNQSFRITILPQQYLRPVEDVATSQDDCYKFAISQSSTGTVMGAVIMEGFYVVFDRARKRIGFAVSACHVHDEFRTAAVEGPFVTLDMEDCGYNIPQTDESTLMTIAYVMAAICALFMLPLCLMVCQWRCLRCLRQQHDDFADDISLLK
Chain of Beta-secretase 1 (Mus musculus) (P56818 whole entry): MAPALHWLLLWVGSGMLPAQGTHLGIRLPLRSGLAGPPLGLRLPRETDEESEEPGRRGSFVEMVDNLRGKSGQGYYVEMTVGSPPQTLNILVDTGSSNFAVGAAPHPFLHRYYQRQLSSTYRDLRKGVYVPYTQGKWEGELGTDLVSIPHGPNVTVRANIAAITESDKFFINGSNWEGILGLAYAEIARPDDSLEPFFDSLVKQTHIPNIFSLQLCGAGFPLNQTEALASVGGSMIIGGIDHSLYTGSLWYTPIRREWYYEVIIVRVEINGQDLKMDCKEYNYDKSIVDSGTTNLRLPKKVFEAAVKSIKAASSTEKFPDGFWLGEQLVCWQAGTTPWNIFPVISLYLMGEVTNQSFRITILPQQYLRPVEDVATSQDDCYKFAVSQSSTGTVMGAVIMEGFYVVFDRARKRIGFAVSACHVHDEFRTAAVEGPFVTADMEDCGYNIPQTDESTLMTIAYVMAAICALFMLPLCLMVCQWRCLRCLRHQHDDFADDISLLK

Row | Structure (SMILES) | IC50 [1] [nM] | fold change (FC) [2] | fold change (FC) [3] | further results
1 | Oc1c(CN2CCCC2)cc(Nc2ccnc3cc(Cl)ccc23)cc1CN1CCCC1 | 5100 | 2.5 | 2.1 | 
2 | CN(C)Cc1ccccc1-c1ccc(NCCCN2CCCCC2)c(OCCC2CCCCC2)c1 | 2100 | 0.1 | 0.1 | inhibition [4]: < 10%; inhibition [5]: inactive; inhibition [6]: Active; inhibition [7]: inactive; inhibition [8]: Active; inhibition [9]: Active; inhibition [10]: inactive; inhibition [11]: inactive; inhibition [12]: inactive; inhibition [13]: inactive; inhibition [14]: inactive; inhibition [15]: inactive; Activity [16]: Non-Toxic; inhibition [17]: inactive; Activity [18]: Non-Toxic; inhibition [19]: Active; inhibition [20]: inactive
3 | c1cc(CN2CCCCC2)cc(-c2ccc(NCCCN3CCCCC3)c(OCCN3CCCCC3)c2)c1 | 4300 | 2.6 | 3.3 | 
4 | CN(C)Cc1ccccc1-c1ccc(NCCCN2CCCCC2)cc1 | 3900 | 0.8 | 0.9 | 
5 | CN(C)Cc1ccn(-c2ccc(NCCCN3CCCCC3)c(OCCN3CCCCC3)c2)c1 | 5000 | 2 | 3.6 | 

More lines, in order of falling IC50 [1], values ahead:

Row | IC50 [1] [nM] | fold change (FC) [2] | fold change (FC) [3] | Structure (SMILES) | further results
6 | 2600 | 2.7 | 4.3 | c1ccc(-c2ccc(NCCCN3CCCCC3)c(OCCN3CCCCC3)c2)c(CN2CCCCC2)c1 | 
7 | 1700 | 3 | 4.2 | CN(C)Cc1ccccc1-c1ccc(NCCCCN2CCCCC2)c(OCCN2CCCCC2)c1 | 
8 | 1700 | 1.8 | 1.3 | CC(C)CN(CCCN1CCN(CCCNc2nc3ccccc3[nH]2)CC1)CC(C)C | 
9 | 1500 | 0.7 | 0.6 | CN(C)Cc1ccccc1-c1cccc(OCCN2CCCCC2)c1 | 
10 | 1400 | 4.8 | 5 | CN(C)Cc1ccccc1-c1ccc(NCCN2CCCCC2)c(OCCN2CCCCC2)c1 | 

Source: ChEMBL document CHEMBL4257565, “A phenotypic approach to the discovery of compounds that promote non-amyloidogenic processing of the amyloid precursor protein: Toward a new profile of indirect β-secretase inhibitors” (Eur J Med Chem, 2018)
